According to ChEMBL document CHEMBL1649256, “Comparison of assessment of oxygen consumption, Etest, and CLSI M38-A2 broth microdilution methods for evaluation of the susceptibility of Aspergillus fumigatus to posaconazole” (2009):
≈ marks a conversion by molar mass, not a printed value.

Assays:
Type in all cases: functional
[1] = test system: Aspergillus fumigatus; experiment: Antimicrobial activity against Aspergillus fumigatus isolate 24 after 48 hrs by Etest; conditions: isolate 24, 48 h
Summary of the method: (§1)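 Etest strips on RPMI 1640 agar with 2% glucose, pH 7.0, run per manufacturer's instructions. Incubated at 35°C; MIC read at 48 h.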

[2] = test system: Aspergillus fumigatus; experiment: Antimicrobial activity against Aspergillus fumigatus isolate 48 by oxygen consumption method
[3] = test system: Aspergillus fumigatus; experiment: Antimicrobial activity against Aspergillus fumigatus isolate 14 after 48 hrs by Etest; conditions: isolate 14, 48 h
Summary of the method: (§2)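 Posaconazole Etest strips placed on RPMI 1640 agar with 2% glucose, pH 7.0, and run per the strip maker's instructions. Incubation at 35°C, with the MIC read at 24 h and at 48 h.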

[4] = test system: Aspergillus fumigatus; experiment: Antimicrobial activity against Aspergillus fumigatus isolate 29 after 48 hrs by Etest; conditions: isolate 29, 48 h; summary of the method: as §1
[5] = test system: Aspergillus fumigatus; experiment: Antimicrobial activity against Aspergillus fumigatus isolate 7 by CLSI M38-A2 broth microdilution method
[6] = test system: Aspergillus fumigatus; experiment: Antimicrobial activity against Aspergillus fumigatus isolate 42 after 24 hrs by Etest; conditions: isolate 42, 24 h
Summary of the method: (§3)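 Posaconazole Etest strips on RPMI 1640 agar with 2% glucose, pH 7.0, run per the strip maker's instructions. Incubated at 35°C. MIC read at 24 h and at 48 h, matching the time in each line.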

[7] = test system: Aspergillus fumigatus; experiment: Antimicrobial activity against Aspergillus fumigatus isolate 35 after 48 hrs by Etest; conditions: isolate 35, 48 h; summary of the method: as §3
[8] = test system: Aspergillus fumigatus; experiment: Antimicrobial activity against Aspergillus fumigatus isolate 13 after 48 hrs by Etest; conditions: isolate 13, 48 h; summary of the method: as §2
[9] = test system: Aspergillus fumigatus; experiment: Antimicrobial activity against Aspergillus fumigatus isolate 16 by CLSI M38-A2 broth microdilution method
Summary of the method: (§4)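 Posaconazole broth microdilution follows CLSI M38-A2. The MIC is the lowest concentration with no visible growth at 48 h. Candida parapsilosis ATCC 22019 and Candida krusei ATCC 6258 were included as QC strains in every run.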

[10] = test system: Aspergillus fumigatus; experiment: Antimicrobial activity against Aspergillus fumigatus isolate 40 after 24 hrs by Etest; conditions: isolate 40, 24 h; summary of the method: as §3
[11] = test system: Aspergillus fumigatus; experiment: Antimicrobial activity against Aspergillus fumigatus isolate 49 after 48 hrs by Etest; conditions: isolate 49, 48 h
[12] = test system: Aspergillus fumigatus; experiment: Antimicrobial activity against Aspergillus fumigatus isolate 6 by oxygen consumption method
[13] = test system: Aspergillus fumigatus; experiment: Antimicrobial activity against Aspergillus fumigatus isolate 19 by oxygen consumption method
Summary of the method: (§5)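 Conidial suspension in RPMI 1640 broth with posaconazole at 0.25 and 2 μg/ml. Tubes agitated 12 h at 37°C in a biological oxygen monitor. Available oxygen was monitored continuously, and the MIC was assigned from the oxygen quantification.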

[14] = test system: Aspergillus fumigatus; experiment: Antimicrobial activity against Aspergillus fumigatus isolate 42 by oxygen consumption method
Summary of the method: (§6)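 Conidial suspension in RPMI 1640 broth, tested at two posaconazole levels (0.25 and 2 μg/ml). Agitated for 12 h at 37°C in a biological oxygen monitor. MIC derived from continuous monitoring and quantification of the available oxygen.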

[15] = test system: Aspergillus fumigatus; experiment: Antimicrobial activity against Aspergillus fumigatus isolate 33 by CLSI M38-A2 broth microdilution method
Summary of the method: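 CLSI M38-A2 broth microdilution with posaconazole. MIC taken as the lowest concentration with no visible growth at 48 h. C. parapsilosis ATCC 22019 and C. krusei ATCC 6258 were included as QC strains in every run.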

[16] = test system: Aspergillus fumigatus; experiment: Antimicrobial activity against Aspergillus fumigatus isolate 38 by oxygen consumption method; summary of the method: as §6
[17] = test system: Aspergillus fumigatus; experiment: Antimicrobial activity against Aspergillus fumigatus isolate 7 by oxygen consumption method
[18] = test system: Aspergillus fumigatus; experiment: Antimicrobial activity against Aspergillus fumigatus isolate 37 by oxygen consumption method; summary of the method: as §6
[19] = test system: Aspergillus fumigatus; experiment: Antimicrobial activity against Aspergillus fumigatus isolate 10 by oxygen consumption method; summary of the method: as §5
[20] = test system: Aspergillus fumigatus; experiment: Antimicrobial activity against Aspergillus fumigatus isolate 8 by CLSI M38-A2 broth microdilution method
[21] = test system: Aspergillus fumigatus; experiment: Antimicrobial activity against Aspergillus fumigatus isolate 26 after 48 hrs by Etest; conditions: isolate 26, 48 h; summary of the method: as §1
[22] = test system: Aspergillus fumigatus; experiment: Antimicrobial activity against Aspergillus fumigatus isolate 4 by oxygen consumption method; summary of the method: as §6
[23] = test system: Aspergillus fumigatus; experiment: Antimicrobial activity against Aspergillus fumigatus isolate 33 after 48 hrs by Etest; conditions: isolate 33, 48 h; summary of the method: as §3
[24] = test system: Aspergillus fumigatus; experiment: Antimicrobial activity against Aspergillus fumigatus isolate 22 after 24 hrs by Etest; conditions: isolate 22, 24 h
Summary of the method: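 Etest strips on RPMI 1640 agar with 2% glucose, pH 7.0, run per manufacturer's instructions. Incubated at 35°C; MIC read at 24 h.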

[25] = test system: Aspergillus fumigatus; experiment: Antimicrobial activity against Aspergillus fumigatus isolate 40 after 48 hrs by Etest; conditions: isolate 40, 48 h; summary of the method: as §3
[26] = test system: Aspergillus fumigatus; experiment: Antimicrobial activity against Aspergillus fumigatus isolate 11 after 24 hrs by Etest; conditions: isolate 11, 24 h; summary of the method: as §2
[27] = test system: Aspergillus fumigatus; experiment: Antimicrobial activity against Aspergillus fumigatus isolate 11 after 48 hrs by Etest; conditions: isolate 11, 48 h; summary of the method: as §2
[28] = test system: Aspergillus fumigatus; experiment: Antimicrobial activity against Aspergillus fumigatus isolate 41 after 48 hrs by Etest; conditions: isolate 41, 48 h; summary of the method: as §3
[29] = test system: Aspergillus fumigatus; experiment: Antimicrobial activity against Aspergillus fumigatus isolate 17 after 48 hrs by Etest; conditions: isolate 17, 48 h; summary of the method: as §2
[30] = test system: Aspergillus fumigatus; experiment: Antimicrobial activity against Aspergillus fumigatus isolate 10 by CLSI M38-A2 broth microdilution method; summary of the method: as §4
[31] = test system: Aspergillus fumigatus; experiment: Antimicrobial activity against Aspergillus fumigatus isolate 43 by oxygen consumption method
[32] = test system: Aspergillus fumigatus; experiment: Antimicrobial activity against Aspergillus fumigatus isolate 6 by CLSI M38-A2 broth microdilution method
[33] = test system: Aspergillus fumigatus; experiment: Antimicrobial activity against Aspergillus fumigatus isolate 11 by oxygen consumption method; summary of the method: as §5
[34] = test system: Aspergillus fumigatus; experiment: Antimicrobial activity against Aspergillus fumigatus isolate 27 after 48 hrs by Etest; conditions: isolate 27, 48 h; summary of the method: as §1
[35] = test system: Aspergillus fumigatus; experiment: Antimicrobial activity against Aspergillus fumigatus isolate 12 by CLSI M38-A2 broth microdilution method; summary of the method: as §4
[36] = test system: Aspergillus fumigatus; experiment: Antimicrobial activity against Aspergillus fumigatus isolate 7 after 24 hrs by Etest; conditions: isolate 7, 24 h
[37] = test system: Aspergillus fumigatus; experiment: Antimicrobial activity against Aspergillus fumigatus isolate 43 by CLSI M38-A2 broth microdilution method
[38] = test system: Aspergillus fumigatus; experiment: Antimicrobial activity against Aspergillus fumigatus isolate 2 after 24 hrs by Etest; conditions: isolate 2, 24 h; summary of the method: as §2
[39] = test system: Aspergillus fumigatus; experiment: Antimicrobial activity against Aspergillus fumigatus isolate 35 by oxygen consumption method; summary of the method: as §6
[40] = test system: Aspergillus fumigatus; experiment: Antimicrobial activity against Aspergillus fumigatus isolate 45 by CLSI M38-A2 broth microdilution method
[41] = test system: Aspergillus fumigatus; experiment: Antimicrobial activity against Aspergillus fumigatus isolate 34 after 48 hrs by Etest; conditions: isolate 34, 48 h; summary of the method: as §3
[42] = test system: Aspergillus fumigatus; experiment: Antimicrobial activity against Aspergillus fumigatus isolate 30 by oxygen consumption method
Summary of the method: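 Conidial suspension in RPMI 1640 broth, 1.5 ml, with two drug concentrations (0.25 and 2 μg/ml). Tubes agitated 12 h at 37°C in a biological oxygen monitor. Available oxygen monitored continuously and quantified to assign the MIC.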

[43] = test system: Aspergillus fumigatus; experiment: Antimicrobial activity against Aspergillus fumigatus isolate 34 after 24 hrs by Etest; conditions: isolate 34, 24 h; summary of the method: as §3
[44] = test system: Aspergillus fumigatus; experiment: Antimicrobial activity against Aspergillus fumigatus isolate 40 by oxygen consumption method; summary of the method: as §6
[45] = test system: Aspergillus fumigatus; experiment: Antimicrobial activity against Aspergillus fumigatus isolate 30 after 48 hrs by Etest; conditions: isolate 30, 48 h; summary of the method: as §1
[46] = test system: Aspergillus fumigatus; experiment: Antimicrobial activity against Aspergillus fumigatus isolate 32 by oxygen consumption method; summary of the method: as §6
[47] = test system: Aspergillus fumigatus; experiment: Antimicrobial activity against Aspergillus fumigatus isolate 8 by oxygen consumption method

Q: For CC[C@@H]([C@H](C)O)n1ncn(-c2ccc(N3CCN(c4ccc(OC[C@@H]5CO[C@@](Cn6cncn6)(c6ccc(F)cc6F)C5)cc4)CC3)cc2)c1=O [POSACONAZOLE], which MIC [1] is on record?
A: The MIC was 0.125 µg/mL (≈ 0.178 µM).

Q: What about the MIC [2] of the same compound?
A: Its MIC is ≤ 0.25 µg/mL.

Q: And the MIC [3]?
A: Its MIC is 0.5 µg/mL (≈ 0.713 µM).

Q: What about the MIC [4] of the same compound?
A: Its MIC is 0.25 µg/mL (≈ 0.357 µM).

Q: And the MIC [5]?
A: Its MIC is 0.25 µg/mL (≈ 0.357 µM).

Q: What about the MIC [6] of the same compound?
A: Its MIC is 0.06 µg/mL (≈ 0.0856 µM).

Q: What about the MIC [7] of the same compound?
A: The MIC was 0.25 µg/mL (≈ 0.357 µM).

Q: What about the MIC [8] of the same compound?
A: Its MIC is 0.25 µg/mL (≈ 0.357 µM).

Q: What about the MIC [9] of the same compound?
A: The MIC was 0.125 µg/mL (≈ 0.178 µM).

Q: And the MIC [10]?
A: Its MIC is 0.125 µg/mL (≈ 0.178 µM).

Q: What about the MIC [11] of the same compound?
A: The MIC was 0.5 µg/mL (≈ 0.713 µM).

Q: What about the MIC [12] of the same compound?
A: The MIC was ≤ 0.25 µg/mL.

Q: What about the MIC [13] of the same compound?
A: Its MIC is ≥ 0.5 µg/mL.

Q: What about the MIC [14] of the same compound?
A: The MIC was ≤ 0.25 µg/mL.

Q: What about the MIC [15] of the same compound?
A: Its MIC is 0.125 µg/mL (≈ 0.178 µM).

Q: What about the MIC [16] of the same compound?
A: The MIC was ≤ 0.25 µg/mL.

Q: And the MIC [17]?
A: Its MIC is ≤ 0.25 µg/mL.

Q: What about the MIC [18] of the same compound?
A: Its MIC is ≤ 0.25 µg/mL.

Q: What about the MIC [19] of the same compound?
A: Its MIC is ≤ 0.25 µg/mL.

Q: What about the MIC [20] of the same compound?
A: Its MIC is 0.125 µg/mL (≈ 0.178 µM).

Q: What about the MIC [21] of the same compound?
A: The MIC was 0.25 µg/mL (≈ 0.357 µM).

Q: What about the MIC [22] of the same compound?
A: The MIC was ≥ 0.5 µg/mL.

Q: What about the MIC [23] of the same compound?
A: The MIC was 0.25 µg/mL (≈ 0.357 µM).

Q: What about the MIC [24] of the same compound?
A: The MIC was 0.25 µg/mL (≈ 0.357 µM).

Q: What about the MIC [25] of the same compound?
A: Its MIC is 0.25 µg/mL (≈ 0.357 µM).

Q: And the MIC [26]?
A: Its MIC is 0.125 µg/mL (≈ 0.178 µM).

Q: And the MIC [27]?
A: The MIC was 0.25 µg/mL (≈ 0.357 µM).

Q: And the MIC [28]?
A: Its MIC is ≤ 0.03 µg/mL.

Q: And the MIC [29]?
A: The MIC was 0.25 µg/mL (≈ 0.357 µM).

Q: And the MIC [30]?
A: The MIC was 0.25 µg/mL (≈ 0.357 µM).

Q: And the MIC [31]?
A: The MIC was ≤ 0.25 µg/mL.

Q: What about the MIC [32] of the same compound?
A: The MIC was 0.125 µg/mL (≈ 0.178 µM).

Q: And the MIC [33]?
A: Its MIC is ≤ 0.25 µg/mL.

Q: And the MIC [34]?
A: The MIC was 0.25 µg/mL (≈ 0.357 µM).

Q: What about the MIC [35] of the same compound?
A: Its MIC is 0.125 µg/mL (≈ 0.178 µM).

Q: What about the MIC [36] of the same compound?
A: The MIC was 0.25 µg/mL (≈ 0.357 µM).

Q: And the MIC [37]?
A: The MIC was 0.125 µg/mL (≈ 0.178 µM).

Q: And the MIC [38]?
A: Its MIC is 0.5 µg/mL (≈ 0.713 µM).

Q: What about the MIC [39] of the same compound?
A: Its MIC is ≤ 0.25 µg/mL.

Q: And the MIC [40]?
A: The MIC was 0.125 µg/mL (≈ 0.178 µM).

Q: What about the MIC [41] of the same compound?
A: Its MIC is ≤ 0.03 µg/mL.

Q: And the MIC [42]?
A: The MIC was ≤ 0.25 µg/mL.

Q: And the MIC [43]?
A: The MIC was ≤ 0.03 µg/mL.

Q: What about the MIC [44] of the same compound?
A: The MIC was ≤ 0.25 µg/mL.

Q: And the MIC [45]?
A: Its MIC is 0.5 µg/mL (≈ 0.713 µM).

Q: And the MIC [46]?
A: The MIC was ≤ 0.25 µg/mL.

Q: And the MIC [47]?
A: The MIC was ≥ 0.5 µg/mL.
